Results pooled from the literature.
Target: Aurora kinase C (AURKC, Homo sapiens, UniProt Q9UQB9)
One construct used (Q9UQB9 1-309): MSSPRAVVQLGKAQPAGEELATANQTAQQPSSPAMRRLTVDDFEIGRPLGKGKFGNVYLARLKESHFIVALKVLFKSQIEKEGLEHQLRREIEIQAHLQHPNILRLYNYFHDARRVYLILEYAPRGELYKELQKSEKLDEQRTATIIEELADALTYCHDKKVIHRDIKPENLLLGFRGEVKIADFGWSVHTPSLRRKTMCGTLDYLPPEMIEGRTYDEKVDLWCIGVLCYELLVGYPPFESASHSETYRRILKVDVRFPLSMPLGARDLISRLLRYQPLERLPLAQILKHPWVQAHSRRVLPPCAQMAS

SMILES	observed	method	tested at	remaining binding
c1cncc(-c2cccc(Nc3nccc(NC4CCCCC4)n3)c2)c1	binding	competition with immobilised ligand	10 µM	5.5%
COc1ccc2c(O[C@@H]3C[C@H]4C(=O)N[C@]5(C(=O)O)CC5/C=C\CCCCC[C@H](NC(=O)OC5CCCC5)C(=O)N4C3)cc(-c3csc(NC(=O)C(C)C)n3)nc2c1C (stereo partly shown)	cell-free assay	competition with immobilised ligand	1 µM	96%
O=C(NCC1CCOCC1)c1n[nH]cc1NC(=O)c1c(F)cccc1F	binding	competition with immobilised ligand	1 µM	79%
F[C@@H]1CCN(c2nccc(-c3cnn4ncccc34)n2)C1	binding	–	1 µM	100%
CS(=O)(=O)c1cc(C2(NC(=O)c3cncc4c3cnn4-c3ccc(F)cc3)CC2)ccn1	cell-free assay	competition with immobilised ligand	1 µM	100%
C[C@H]1CCN(c2nccc(-c3cnn4ncccc34)n2)C1	binding	–	1 µM	95%
Cc1cnc(Nc2ccc(C(=O)N3CCC(N4CCCC4)CC3)cc2)nc1-c1cc2ccccc2s1	binding	competition with immobilised ligand	1 µM	4.3%
O=C(NC[C@@H]1[C@H]2CN(C(=O)OCc3cc(C(F)(F)F)cc(C(F)(F)F)c3)C[C@@H]12)c1ccc2[nH]nnc2c1	cell-free assay	competition with immobilised ligand	1 µM	91%
N[C@H]1CCN(c2nccc(-c3cnn4ncccc34)n2)C1	binding	–	1 µM	97%
CNC(=O)Nc1ccc2c(c1)CC[C@@]21OC(=O)N(CC(=O)N(Cc2ccc(F)cc2)[C@@H](C)C(F)(F)F)C1=O	cell-free assay	competition with immobilised ligand	1 µM	100%
C[C@@H](c1ccc(-n2cnc3c(N)ncnc32)cc1)N1CCc2nn(C)c(Cc3ccccc3)c2C1=O	binding	competition with immobilised ligand	0.1 µM	79%
Nc1ncc2c(n1)-c1c([nH]c3ccc(C#CC4CC4)cc13)CCCC2	binding	competition with immobilised ligand	1 µM	86%
FC(F)(F)Oc1cccc(-c2cnc3ccc(-c4ccncc4)nn23)c1	cell-free assay	competition with immobilised ligand	5 µM	78%
CN(C)c1nccc(-c2cnc3ncccn23)n1	binding	–	1 µM	100%
O=C(c1ccc(Nc2ncc(Cl)c(-c3cc4ccccc4s3)n2)cc1)N1CCC(N2CCCC2)CC1	binding	competition with immobilised ligand	1 µM	1.8%
O=C(Nc1cccnn1)N1CCC(=Cc2cccc(Oc3ccc(C(F)(F)F)cn3)c2)CC1	cell-free assay	competition with immobilised ligand	1 µM	100%
O=C(NCCCN1CCOCC1)c1ccc(Nc2nccc(-c3cc4ccccc4s3)n2)cc1	binding	competition with immobilised ligand	1 µM	32%
CN(CCCC(F)(F)F)c1nccc(-c2cnn3ncccc23)n1	binding	–	1 µM	100%
CO[C@@H](C)c1c(Nc2ccc([C@H](N(C)C(=O)C3CCS(=O)(=O)CC3)C(F)(F)F)cc2)cnc2cc(Cl)nn12	cell-free assay	competition with immobilised ligand	1 µM	77%
CNC(=O)[C@@H]1CC[C@@H](n2c(-c3ccc4cnccc4c3)nc3ccc(C(=O)NCc4cccc(C(N)=O)c4)cc32)C1	binding	competition with immobilised ligand	1 µM	100%
c1cnn2ncc(-c3ccnc(N4CCC45COC5)n3)c2c1	binding	–	1 µM	96%
O=C(N1CCS(=O)(=O)CC1)N1C[C@H](c2ccc(OC(F)(F)F)cc2)C[C@H](c2nc(C3CC3)no2)C1	cell-free assay	competition with immobilised ligand	1 µM	99%
